The record followed here is ChEMBL document CHEMBL3758117, “Discovery of indeno[1,2-b]quinoxaline derivatives as potential anticancer agents” (Eur J Med Chem, 2016).

Calls of active or inactive are those of the source. The rule behind the calls is not given here. Where only a bound is given, the exact number is not on record here.

Test [1] deals with T1, DNA topoisomerase 1 (Homo sapiens) (UniProt P11387).
T1 sequence (whole entry): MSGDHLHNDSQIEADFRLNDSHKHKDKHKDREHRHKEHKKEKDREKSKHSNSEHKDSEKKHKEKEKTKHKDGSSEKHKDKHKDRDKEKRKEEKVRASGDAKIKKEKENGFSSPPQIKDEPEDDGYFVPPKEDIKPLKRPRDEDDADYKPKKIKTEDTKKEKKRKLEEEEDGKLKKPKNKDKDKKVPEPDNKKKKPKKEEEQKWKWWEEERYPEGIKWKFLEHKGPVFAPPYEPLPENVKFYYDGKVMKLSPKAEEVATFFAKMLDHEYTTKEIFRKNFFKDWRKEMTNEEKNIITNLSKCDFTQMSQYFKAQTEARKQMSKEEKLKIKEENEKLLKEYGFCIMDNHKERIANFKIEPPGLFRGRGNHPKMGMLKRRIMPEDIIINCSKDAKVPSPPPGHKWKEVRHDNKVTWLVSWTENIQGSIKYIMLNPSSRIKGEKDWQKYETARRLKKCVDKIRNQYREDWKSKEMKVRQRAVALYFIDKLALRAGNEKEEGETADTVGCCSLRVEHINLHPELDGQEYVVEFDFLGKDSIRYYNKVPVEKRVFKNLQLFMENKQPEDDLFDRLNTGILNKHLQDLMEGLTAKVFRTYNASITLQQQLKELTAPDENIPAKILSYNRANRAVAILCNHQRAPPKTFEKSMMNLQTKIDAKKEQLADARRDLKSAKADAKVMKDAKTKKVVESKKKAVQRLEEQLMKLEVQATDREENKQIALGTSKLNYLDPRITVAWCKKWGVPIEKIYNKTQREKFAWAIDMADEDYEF
Briefly: Inhibition of human DNA topoisomerase 1-mediated relaxation of supercoiled pBR322 DNA at 100 uM after 30 mins by ethidium bromide staining based agarose gel electrophoresis. Put shortly: (§1)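 Human topo I or topo II (2 units) was reacted with 0.2 μg supercoiled pBR322 in 20 μl Tris-HCl pH 7.5 containing KCl, DTT, EDTA, MgCl2 and BSA, with DMSO held at 0.5%, for 30 min at 37°C. The reaction was stopped with SDS. Samples were run on 1% agarose in Tris-acetate/EDTA at 1.5 V/cm for 2-3 h and stained with ethidium bromide. Relaxation was quantified by densitometry of the supercoiled band area.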

The target in test [2] is T1, DNA topoisomerase 1 (Homo sapiens). In words: Inhibition of human DNA topoisomerase 1-mediated relaxation of supercoiled pBR322 DNA at 10 uM after 30 mins by ethidium bromide staining based agarose gel electrophoresis. Put shortly: as §1
Test [3] is described as follows: Antiproliferative activity against human H1299 cells after 72 hrs by XTT assay. In kind it is functional, cell-based. The note with it: NCI-H1299, 72 h. The method, boiled down: (§2)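 Cells kept as monolayers in DMEM with 10% FBS, penicillin, streptomycin and amphotericin at 37°C, 5% CO2. Seeded at 5 x 10³ cells/well and exposed to compound for 72 h in medium with 10% FBS. XTT plus electron-coupling reagent added, 4 h at 37°C, absorbance read at 492 nm. Percent of control growth uses mean absorbance (n = 3). The 50% value is taken from the linear portion of the curve.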

For test [4], the target named is DNA topoisomerase 2-alpha (Homo sapiens) (UniProt P11388). In words: Inhibition of human DNA topoisomerase 2-mediated relaxation of supercoiled pBR322 DNA at 100 uM after 30 mins by ethidium bromide staining based agarose gel electrophoresis. Put shortly:
as §1

Test [5] relates to MDA-MB-231. Briefly: Antiproliferative activity against human MDA-MB-231 cells after 72 hrs by XTT assay. In kind it is functional, cell-based. The note with it: MDA-MB-231, 72 h. The method, boiled down: as §2
For test [6], the system named is MRC5. Briefly: Antiproliferative activity against human MRC5 cells after 72 hrs by XTT assay. It counts as cell-based. The following applies: MRC5, 72 h. Put shortly: as §2
Test [7] is described as follows: Antiproliferative activity against human PC3 cells after 72 hrs by XTT assay. The note with it: PC-3, 72 h. In kind it is functional, cell-based. The method, boiled down: as §2
The nature of test [8]: Antiproliferative activity against human HuH7 cells after 72 hrs by XTT assay. In kind it is functional, cell-based. The note with it: Huh-7, 72 h. Put shortly:
as §2

In test [9] the test system is Escherichia coli. Briefly: Binding affinity to Escherichia coli negative supercoiled pBR322 DNA at 10 uM after 12 hrs by ethidium bromide staining based agarose gel electrophoresis. The method, boiled down: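 Negatively supercoiled pBR322 (400 ng) in TE buffer pH 8.0 was incubated with compound at 10 μM for 12 h at room temperature. Loading buffer with sarkosyl was added. Samples were run on 1% agarose at 6 V/cm for 2.5 h in TAE pH 8.5, stained with ethidium bromide and photographed under UV.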

The nature of test [10]: Selectivity index, ratio of IC50 for human MRC5 cells to IC50 for human H1299 cells. In kind it is functional.
The subject of test [11] is MRC5. Briefly: Selectivity index, ratio of IC50 for human MRC5 cells to IC50 for human PC3 cells. It counts as functional.
The test system of test [12] is Huh-7. Briefly: Selectivity index, ratio of IC50 for human MRC5 cells to IC50 for human HuH7 cells. It counts as functional.
Test [13] concerns MRC5. Briefly: Selectivity index, ratio of IC50 for human MRC5 cells to IC50 for human MDA-MB-231 cells. It counts as functional.
Test [14] concerns the target DNA topoisomerase 2-alpha (Homo sapiens) (UniProt P11388). Briefly: Inhibition of human DNA topoisomerase 2-mediated relaxation of supercoiled pBR322 DNA at 10 uM after 30 mins by ethidium bromide staining based agarose gel electrophoresis. Put shortly: as §1

Chain of DNA topoisomerase 2-alpha (Homo sapiens) (P11388 whole entry): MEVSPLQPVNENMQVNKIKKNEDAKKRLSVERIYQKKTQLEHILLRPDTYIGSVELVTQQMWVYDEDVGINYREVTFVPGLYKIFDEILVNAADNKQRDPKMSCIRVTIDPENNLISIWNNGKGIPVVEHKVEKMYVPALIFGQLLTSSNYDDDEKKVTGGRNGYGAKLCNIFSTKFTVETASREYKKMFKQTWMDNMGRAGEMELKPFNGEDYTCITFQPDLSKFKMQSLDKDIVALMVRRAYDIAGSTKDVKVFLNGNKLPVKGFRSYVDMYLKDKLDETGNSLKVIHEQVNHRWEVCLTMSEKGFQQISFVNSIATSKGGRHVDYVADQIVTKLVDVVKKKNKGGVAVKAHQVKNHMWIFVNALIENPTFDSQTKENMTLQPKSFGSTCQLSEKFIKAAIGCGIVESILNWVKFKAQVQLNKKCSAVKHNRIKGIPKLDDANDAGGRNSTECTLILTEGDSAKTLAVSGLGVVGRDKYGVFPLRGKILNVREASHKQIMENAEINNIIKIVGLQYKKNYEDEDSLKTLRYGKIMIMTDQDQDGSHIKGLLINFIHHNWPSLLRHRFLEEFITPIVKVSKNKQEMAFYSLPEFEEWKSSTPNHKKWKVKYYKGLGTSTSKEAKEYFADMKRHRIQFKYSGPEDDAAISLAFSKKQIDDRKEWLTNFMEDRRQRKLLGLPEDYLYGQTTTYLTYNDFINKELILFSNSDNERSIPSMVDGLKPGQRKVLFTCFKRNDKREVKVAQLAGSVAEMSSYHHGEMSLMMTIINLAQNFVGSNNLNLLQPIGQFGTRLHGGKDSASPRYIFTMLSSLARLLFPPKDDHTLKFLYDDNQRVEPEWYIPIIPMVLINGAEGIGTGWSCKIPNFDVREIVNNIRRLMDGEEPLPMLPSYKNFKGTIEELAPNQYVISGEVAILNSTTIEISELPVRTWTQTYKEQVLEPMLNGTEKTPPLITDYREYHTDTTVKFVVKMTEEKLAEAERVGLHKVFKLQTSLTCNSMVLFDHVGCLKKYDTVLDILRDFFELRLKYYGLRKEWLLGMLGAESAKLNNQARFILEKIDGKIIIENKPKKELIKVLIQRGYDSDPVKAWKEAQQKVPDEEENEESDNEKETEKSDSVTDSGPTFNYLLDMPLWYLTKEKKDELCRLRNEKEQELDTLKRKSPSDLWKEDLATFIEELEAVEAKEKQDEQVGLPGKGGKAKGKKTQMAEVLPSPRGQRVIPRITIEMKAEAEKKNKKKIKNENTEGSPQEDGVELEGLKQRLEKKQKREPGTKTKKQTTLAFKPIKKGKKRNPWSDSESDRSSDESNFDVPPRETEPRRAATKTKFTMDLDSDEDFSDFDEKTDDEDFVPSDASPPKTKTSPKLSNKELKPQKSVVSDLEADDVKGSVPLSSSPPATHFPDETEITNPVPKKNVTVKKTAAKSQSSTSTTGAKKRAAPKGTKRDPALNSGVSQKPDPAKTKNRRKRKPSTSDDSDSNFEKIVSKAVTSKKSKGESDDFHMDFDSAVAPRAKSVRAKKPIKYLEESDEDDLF

In the case of `O=C1c2ccccc2-c2nc3c(CN4CCCCC4)cccc3nc21`, in [1], the “topoisomerase 1 inhibition (active/inactive)” value is “Active”. Besides, in test [2], the inhibition result is “inactive”. Besides, the IC50 in test [3] was more than 10 µM; in test [5], more than 10 µM; in test [6], 25.9 µM; in test [7] it was more than 10 µM; in [8], more than 10 µM. The “inhibition call (active/not active)” value in test [4] was “inactive”. Moreover, the result in test [9] was inactive.
Take `O=C1c2ccccc2-c2nc3c(CN4CCOCC4)cccc3nc21`: the “topoisomerase 1 inhibition (active/inactive)” value in [1] is “inactive”. In addition, the 50% inhibitory concentration (IC50) was more than 10 µM in test [3]; more than 10 µM in [5]; 95.7 µM in test [6]; more than 10 µM in test [7]; more than 10 µM in test [8]. Moreover, the “inhibition call (active/not active)” value in test [4] was “inactive”. Also, in [9], the outcome was inactive.
`CN(C)CCCO/N=C1\c2ccccc2-c2nc3c(CN4CCCCC4)cccc3nc21.Cl`: the “topoisomerase 1 inhibition (active/inactive)” value in test [1] was “Active”. The “Ratio IC50” value stood at 1.07 in test [10], 0.98 in test [11], 1.41 in [12] and 1.35 in test [13]. Besides, the inhibition result in test [2] is “Active”. In addition, the IC50 in test [3] was found to be 0.83 µM; in [5], 0.66 µM; in test [6], 0.89 µM; in test [7], 0.91 µM; in test [8] it was 0.63 µM. For the same compound, in test [4], the “inhibition call (active/not active)” value is “Active”. Further, the “topoisomerase 2 inhibition (active/not active)” value in test [14] is “inactive”. Further, the result in test [9] was Active.
As to `Cc1cccc2nc3c(nc12)-c1ccccc1C3=O`, the IC50 in [3] was more than 10 µM; in test [5] it was more than 10 µM; in test [6], 87.1 µM; in test [7] it was more than 10 µM; in test [8], more than 10 µM. In test [9], the result was inactive.
In the case of `O=C1c2ccccc2-c2nc3c(CN4CCC(N5CCCCC5)CC4)cccc3nc21`, the “topoisomerase 1 inhibition (active/inactive)” value in test [1] is “inactive”. In addition, the IC50 was more than 10 µM in [3]; more than 10 µM in test [5]; 89.7 µM in test [6]; more than 10 µM in test [7]; more than 10 µM in test [8]. In addition, in test [4], the “inhibition call (active/not active)” value is “inactive”. In addition, the result in test [9] was inactive.
For the compound `O=C1c2ccccc2-c2nc3c(C(=O)NCCN4CCOCC4)cccc3nc21`, the “topoisomerase 1 inhibition (active/inactive)” value in test [1] was “inactive”. Besides, the IC50 in [3] was more than 10 µM; in test [5], more than 10 µM; in test [6], 88.6 µM; in test [7] it was more than 10 µM; in test [8], more than 10 µM. The “inhibition call (active/not active)” value in test [4] was “inactive”. In addition, the result in [9] was inactive.
In the case of `O/N=C1\c2ccccc2-c2nc3ccccc3nc21`, in test [1], the “topoisomerase 1 inhibition (active/inactive)” value was “inactive”. The IC50 in test [3] was more than 10 µM; in test [5], more than 10 µM; in [6], 51.1 µM; in [7], more than 10 µM; in test [8], more than 10 µM. The “inhibition call (active/not active)” value in test [4] is “inactive”. For the same compound, the outcome in [9] was inactive.
`O=Cc1cccc2nc3c(nc12)-c1ccccc1C3=O`: the “topoisomerase 1 inhibition (active/inactive)” value in test [1] was “inactive”. Besides, the IC50 in [3] was more than 10 µM; in [5], more than 10 µM; in test [6], 78.9 µM; in [7], more than 10 µM; in [8], more than 10 µM. Further, the “inhibition call (active/not active)” value in test [4] is “inactive”. Further, the result in test [9] was inactive.
For `CN(C)Cc1cccc2nc3c(nc12)-c1ccccc1C3=O`, the “topoisomerase 1 inhibition (active/inactive)” value in test [1] is “Active”. In addition, the inhibition entry in test [2] was “inactive”. Further, the IC50 in [3] is more than 10 µM; in [5], more than 10 µM; in [6], 77.8 µM; in [7] it was more than 10 µM; in test [8], more than 10 µM. Also, the “inhibition call (active/not active)” value in test [4] is “inactive”. Besides, the result in test [9] was inactive.
With `COc1ccc2c(c1)/C(=N\OCCN1CCCC1)c1c-2c(O)nc2ccccc12`, the “topoisomerase 1 inhibition (active/inactive)” value in [1] is “Active”. Moreover, in [2], the inhibition entry is “Active”. Besides, the “inhibition call (active/not active)” value in [4] is “Active”. Besides, in [14], the “topoisomerase 2 inhibition (active/not active)” value was “Active”.
Consider `O=C1c2ccccc2-c2nc3c(C(=O)O)cccc3nc21`, for which the IC50 in test [3] was more than 10 µM; in test [5], more than 10 µM; in test [6], 71.2 µM; in test [7], more than 10 µM; in [8], more than 10 µM. For the same compound, the result in [9] was inactive.
In the case of `CC[C@@]1(O)C(=O)OCc2c1cc1n(c2=O)Cc2cc3c(CN(C)C)c(O)ccc3nc2-1` [TOPOTECAN], the “Ratio IC50” value in test [10] was 0.71; in [11], 0.45; in [12], 0.49; in [13] it was more than 42.5. Also, the IC50 in [5] is less than 0.1 µM; in [6], 4.25 µM; in test [7], 9.35 µM.
For `O=C1c2ccccc2-c2nc3c(CN4CCCC4)cccc3nc21`, in test [1], the “topoisomerase 1 inhibition (active/inactive)” value was “Active”. Moreover, the inhibition result in test [2] is “inactive”. Besides, the IC50 in [3] is more than 10 µM; in [5], more than 10 µM; in test [6], 9.8 µM; in [7], more than 10 µM; in test [8], 6.98 µM. The “inhibition call (active/not active)” value in [4] was “inactive”. The “Ratio IC50” value in [12] turned out to be 1.4. The result in test [9] was inactive.
`O/N=C\c1cccc2nc3c(nc12)-c1ccccc1/C3=N/O`: the “topoisomerase 1 inhibition (active/inactive)” value in test [1] is “inactive”. Moreover, the “Ratio IC50” value in test [10] was determined as 0.8; in test [11], 0.69; in [12], 0.76; in test [13], 0.61. The IC50 in test [3] amounted to 8.13 µM; in test [5] it was 10.8 µM; in test [6], 6.54 µM; in [7] it was 9.45 µM; in [8], 8.61 µM. In test [4], the “inhibition call (active/not active)” value is “inactive”. Further, in test [9], the outcome was inactive.
Turning to `O=C1c2ccccc2-c2nc3ccccc3nc21`, the IC50 in test [3] was more than 10 µM; in [5], more than 10 µM; in test [6] it was 85.3 µM; in test [7], more than 10 µM; in [8], more than 10 µM. Besides, the outcome in test [9] was inactive.
For the compound `CN(C)CCCO/N=C1\c2ccccc2-c2nc3c(C(=O)O)cccc3nc21`, the “topoisomerase 1 inhibition (active/inactive)” value in test [1] was “inactive”. In addition, the IC50 in test [3] is more than 10 µM; in [5], more than 10 µM; in [6], 15.1 µM; in test [7], more than 10 µM; in test [8], more than 10 µM. Besides, the “inhibition call (active/not active)” value in test [4] is “inactive”. In test [9], the outcome was inactive.
